The values below come from ChEMBL document CHEMBL3621200, “Toward the discovery of dual HCMV-VZV inhibitors: Synthesis, structure activity relationship analysis, and cytotoxicity studies of long chained 2-uracil-3-yl-N-(4-phenoxyphenyl)acetamides” (Bioorg Med Chem, 2015).

By EC50 is commonly meant the concentration that produces a half-maximal response. By CC50 is commonly meant the concentration that lowers cell viability or growth by half.

The test system of data set [1] is Vesicular stomatitis virus. Nature of the data set: Antiviral activity against Vesicular stomatitis virus. It counts as functional, organism-based. Summed up:
(§1)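 Confluent cell monolayers (HEL, Vero, HeLa or MDCK) in 96-well plates were infected with 100 CCID50 of virus in the presence of varying compound concentrations. Cytopathicity was scored once it reached completion in untreated infected controls.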

The test system of data set [2] is Human betaherpesvirus 5. Kind of data set: Antiviral activity against human cytomegalovirus Davis infected in HEL cells assessed as reduction in viral plaque formation. It counts as functional, organism-based. The conditions noted are these: Human betaherpesvirus 5, Davis. Summed up: (§2)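 Confluent HEL fibroblasts were infected with 100 PFU of HCMV in the presence of varying compound concentrations. Plaques were counted once plaque formation was complete in untreated infected controls.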

The test system of data set [3] is Human herpesvirus 2 strain G. Nature of the data set: Antiviral activity against HSV2 G Lyons. Type of data set: functional, organism-based.
Data set [4] relates to Vaccinia virus. Nature of the data set: Antiviral activity against Vaccinia virus Lederle. Type of data set: functional, organism-based. The conditions noted are these: Orthopoxvirus vaccinia. The gist of the method:
as §1

The test system of data set [5] is Sindbis virus. Nature of the data set: Antiviral activity against Sindbis virus. Type of data set: functional, organism-based.
Data set [6] has as its system Human immunodeficiency virus 1. Nature of the data set: Antiviral activity against HIV1 3B infected in human CEM cells assessed as reduction in virus- induced cytopathicity incubated for 4 to 5 days by microscopy based virus syncytium formation assay. It counts as functional, organism-based. The conditions noted are these: CCRF-CEM. Summed up: (§3)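 CEM cells at ~3 × 10^5 cells/mL, infected with 100 CCID50 of HIV per mL in the presence of compound dilutions. Incubated 4–5 days at 37 °C in humidified CO2. Syncytium (giant cell) formation scored by microscopy.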
For orientation: Damage to the host cells serves as the signal in cytopathic effect assays.

The test system of data set [7] is Human betaherpesvirus 5. Nature of the data set: Antiviral activity against human cytomegalovirus AD169 infected in HEL cells assessed as reduction in viral plaque formation. Type of data set: functional, organism-based. Particulars: Human betaherpesvirus 5, AD169, HEL. Summed up:
as §2

The subject of data set [8] is Influenza A virus H3N2. Nature of the data set: Antiviral activity against Influenza A virus H3N2. It counts as functional, organism-based. Summed up: as §1
In data set [9] the test system is HEL. Kind of data set: Cytotoxicity against Varicella zoster virus infected HEL cells assessed as cell growth inhibition incubated for 3 days by coulter counter method. Particulars: human, 72 h.
Data set [10] deals with Coxsackievirus B4. Nature of the data set: Antiviral activity against Human coxsackievirus B4. It counts as functional, organism-based.
The nature of data set [11]: Cytotoxicity against human cytomegalovirus infected HEL cells assessed as alteration of cell morphology incubated for 3 days by microscopy. It counts as cell-based. The conditions noted are these: HEL cells infected with human cytomegalovirus. The gist of the method:
(§4)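 Cytotoxicity was given as the minimum cytotoxic concentration (MCC): the compound concentration causing a microscopically detectable change in HEL cell morphology.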

For data set [12], the system named is Influenza A virus. Kind of data set: Antiviral activity against Influenza A virus H1N1. Type of data set: functional, organism-based. Summed up:
as §1

Data set [13] deals with Influenza B virus. Kind of data set: Antiviral activity against Influenza B virus. It counts as functional, organism-based. The gist of the method:
as §1

Data set [14] in a line: Cytotoxicity against Varicella zoster virus infected HEL cells assessed as alteration of cell morphology incubated for 3 days by microscopy. Type of data set: cell-based. Particulars: human, HEL cells infected with Varicella zoster virus. The gist of the method:
as §4

Data set [15] relates to Human respirovirus 3. Kind of data set: Antiviral activity against Parainfluenza 3 virus. It counts as functional, organism-based.
The subject of data set [16] is Human alphaherpesvirus 1. Nature of the data set: Antiviral activity against HSV1 KOS. Type of data set: functional, organism-based. The gist of the method:
(§5)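 Confluent cell monolayers in 96-well plates were inoculated with 100 CCID50 of virus together with varying compound concentrations. Cytopathicity was scored once it reached completion in untreated infected controls.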

Data set [17] concerns Human alphaherpesvirus 2. Nature of the data set: Antiviral activity against HSV2 Lyons. Type of data set: functional, organism-based. The gist of the method: as §5
The test system of data set [18] is Human immunodeficiency virus 2. Kind of data set: Antiviral activity against HIV2 ROD infected in human CEM cells assessed as reduction in virus- induced cytopathicity incubated for 4 to 5 days by microscopy based virus syncytium formation assay. Type of data set: functional, organism-based. The conditions noted are these: ISOLATE ROD, CCRF-CEM. Summed up:
as §3

For data set [19], the system named is HEL. Kind of data set: Cytotoxicity against human cytomegalovirus infected HEL cells assessed as cell growth inhibition incubated for 3 days by coulter counter method. Type of data set: cell-based. Particulars: 72 h. The gist of the method:
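HEL cells were seeded at 5 × 10^3 cells/well and left to adhere and proliferate for 24 h, then compound-containing medium was added. After 3 days at 37 °C, cells were counted with a Coulter counter.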

Data set [20] relates to Feline coronavirus. Kind of data set: Antiviral activity against Feline coronavirus. It counts as functional, organism-based.
The test system of data set [21] is Punta Toro virus. Nature of the data set: Antiviral activity against Punta Toro virus. It counts as functional, organism-based.
Data set [22] concerns Mammalian orthoreovirus 1. Kind of data set: Antiviral activity against Reovirus 1. Type of data set: functional.
The nature of data set [23]: Selectivity index, ratio of CC50 for human cytomegalovirus AD169 infected HEL cells to EC50 for human cytomegalovirus AD169. Particulars: HEL cells infected with human cytomegalovirus AD169, read-out: Ratio CC50/EC50. Type of data set: toxicity, cell-based.
A short description of data set [24]: Selectivity index, ratio of CC50 for human cytomegalovirus Davis infected HEL cells to EC50 for human cytomegalovirus Davis. Particulars: HEL cells infected with human cytomegalovirus Davis, read-out: Ratio CC50/EC50. It counts as toxicity, cell-based.

Activity calls are given as the source filed them. No cut-off for these calls is given here.

For the compound `CN(C(=O)Cn1c(=O)ccn(CCCCCOc2ccc(Br)cc2)c1=O)c1ccc(Oc2ccccc2)cc1`, the inhibition result in [1], in data set [3], in data set [4], in data set [5], in data set [6] and in [8] was “inactive” in each case. The inhibition entry in [10], in data set [12], in data set [13], in data set [15], in data set [16] and in data set [17] was “inactive” in each case. Moreover, the inhibition result in [18], in data set [20], in data set [21] and in data set [22] was “inactive” throughout. Besides, the EC50 came out at 1.29 µM in data set [2] and 0.98 µM in [7]. Besides, the figures for the 50% cytotoxic concentration (CC50) in data set [9] and in [19] were 6 µM and 6.1 µM, respectively. In addition, the results for the MCC at 72 h in data set [11] and in data set [14] were not below 4 µM and not below 100 µM, respectively.
With `O=C(Cn1c(=O)ccn(CCCCOc2ccc(Br)cc2)c1=O)Nc1ccc(Oc2ccccc2)cc1`, the inhibition entry in data set [1], in [3], in data set [4], in [5], in [6] and in data set [8] was “inactive” each time. The inhibition result in [10], in [12], in [13], in [15], in data set [16] and in [17] was “inactive” in each case. Further, the inhibition entry in [18], in data set [20], in data set [21] and in [22] was “inactive” each time. For the same compound, the EC50 in data set [2] amounted to 1.64 µM; in [7] it was 1.79 µM. The CC50 in [9] and in [19] was 7.7 µM each time. The results for the MCC at 72 h in data set [11] and in [14] were not below 20 µM and more than 100 µM, respectively.
In the case of `O=C(Cn1c(=O)ccn(CCCCCCOc2ccc(Br)cc2)c1=O)Nc1ccc(Oc2ccccc2)cc1`, the inhibition entry in data set [1], in data set [3], in data set [4], in [5], in [6] and in data set [8] was “inactive” in each case. Besides, the inhibition result in data set [10], in data set [12], in data set [13], in [15], in data set [16] and in data set [17] was “inactive” each time. Further, the inhibition result in data set [18], in [20], in data set [21] and in data set [22] was “inactive” throughout. In addition, the figures for the 50% effective concentration (EC50) in data set [2] and in [7] were 0.2 µM and 0.29 µM, respectively. Further, the CC50 in data set [9] and in data set [19] was 11.7 µM in each case. The MCC at 72 h in data set [11] and in data set [14] was 4 µM each time.
For `O=C(Cn1c(=O)ccn(CCCCCOc2ccc(Br)cc2)c1=O)Nc1ccc(Oc2ccccc2)cc1`, the inhibition entry in data set [1], in data set [3], in data set [4], in [5], in [6] and in [8] was “inactive” in each case. Also, the inhibition entry in data set [10], in data set [12], in data set [13], in data set [15], in [16] and in data set [17] was “inactive” each time. The inhibition result in data set [18], in data set [20], in data set [21] and in [22] was “inactive” in each case. Also, in data set [2], the EC50 came out at 0.97 µM. In addition, the cytotoxic concentration (CC50) in data set [9] and in [19] was 8.7 µM in each case. Besides, the values for the MCC at 72 h in [11] and in data set [14] were 20 µM and more than 100 µM, respectively. In addition, the selectivity ratio in [23] and in data set [24] was 9 in each case.
